Only some compounds are listed: those with a hit (about 3.9% of all), similar ones and a draw of the others.
TAAR1 agonist – human TAAR1 agonism; Q96RJ0; CHO RD-HGA16 TAAR1, Fluo-8 calcium fluorescence; vehicle wells 0%, saturating PEA agonist 100%; activation, % at 3 µM; 0.99% of 360,000 active;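 active = activation above the mean activation of all test compounds in the run plus 3 SD, cut at about 38% in these data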
Target sequence (Q96RJ0 whole entry, looked up): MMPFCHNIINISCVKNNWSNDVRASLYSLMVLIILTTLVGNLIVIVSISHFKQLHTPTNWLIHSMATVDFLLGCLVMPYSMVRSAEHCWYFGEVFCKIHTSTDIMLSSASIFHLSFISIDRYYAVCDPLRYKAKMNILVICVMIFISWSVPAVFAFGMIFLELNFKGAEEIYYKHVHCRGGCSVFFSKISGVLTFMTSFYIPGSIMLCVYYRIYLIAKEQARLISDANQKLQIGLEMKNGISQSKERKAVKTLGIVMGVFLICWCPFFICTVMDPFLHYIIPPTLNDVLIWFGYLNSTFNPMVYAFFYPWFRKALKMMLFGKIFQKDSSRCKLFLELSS
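Assay system – CHO-derived RD-HGA16 cells with stable Gα16 and human TAAR1 · Compound dosing – one-point dosing at 3 µM (nominal) · Incubation – 17-24 h seeding, 75 min 37 °C dye, 30 min RT · Measured by – kinetic Fluo-8 calcium fluorescence · Control set – DMSO vehicle as 0%, PEA at EC100 as 100% · Repeats – single well for each compound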
OX1R antag-1 – antagonists of human orexin 1 receptor; AID 434989; 0.43% of 330,000 active; O43613; inhibition, % at 5 µM; CHO/OX1R cells, Fluo-8 calcium fluorescence, orexin A;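 active = inhibition above its plate's threshold, mean inhibition of all tested compounds on the plate plus 3 SD, cut at about 37% in these data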
Target sequence (O43613 whole entry, looked up): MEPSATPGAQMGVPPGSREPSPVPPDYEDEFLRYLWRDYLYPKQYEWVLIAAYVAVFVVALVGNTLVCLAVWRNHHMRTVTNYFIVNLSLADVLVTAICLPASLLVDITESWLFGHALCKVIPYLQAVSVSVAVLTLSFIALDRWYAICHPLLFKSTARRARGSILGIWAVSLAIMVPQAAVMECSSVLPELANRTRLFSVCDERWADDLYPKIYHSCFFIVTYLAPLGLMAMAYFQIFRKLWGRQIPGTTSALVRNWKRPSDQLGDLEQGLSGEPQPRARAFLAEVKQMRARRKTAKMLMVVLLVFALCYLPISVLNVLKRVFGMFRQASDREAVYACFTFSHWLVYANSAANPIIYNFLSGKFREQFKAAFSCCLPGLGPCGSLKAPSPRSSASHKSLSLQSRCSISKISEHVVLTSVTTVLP
CHO parental Ca – signal in parental CHO cells, OX1R antagonist counter-screen; parental CHO-K1, ATP-induced calcium, Fluo-8 fluorescence; inhibition, % at 5.6 µM; 0.63% of 330,000 active; AID 463079;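 active = inhibition above that plate's mean sample inhibition plus 3 SD, cut at about 26% in these data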
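Test system: untransfected parental CHO cell line; also added: ATP stimulus; dosing: 5.6 µM, single dose; signal: calcium-sensitive Fluo-8 fluorescence; measure: percent inhibition of ATP-evoked calcium rise, normalized to controls; benchmarks: low control ATP plus DMSO, high control DMSO only; replication: one well per compound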
OX1R antag-2 – OX1R (human) antagonism; O43613; OX1R-expressing cells, FRET antagonist read-out; inhibition, % at 6.6 µM; 1.8% of 330,000 active; AID 485270; in the data active = inhibition mostly above about 38%, no sharp cut-off; inactive = mostly below about 40%
TAAR1 antagonist – antagonists of human TAAR1. 1.5% of 360,000 active. CHO RD-HGA16 TAAR1, Fluo-8 calcium fluorescence, antagonist. inhibition, % at 3 µM;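 active = inhibition above a per-plate cutoff, the mean inhibition of test compounds on that plate plus 3 SD, cut at about 49% in these data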
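Assay system: RD-HGA16 CHO cells with stable hTAAR1 and Gα16 / Reagent: EC80 β-phenethylamine stimulus / Doses: 3 µM, single point / Timing: dye loading 75 min at 37 °C, then 30 min room temperature / Measured by: Fluo-8 intracellular calcium dye fluorescence, real-time kinetic reads / Controls: vehicle wells and EC80 agonist wells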
Large screens that a line does not name were inactive.

COc1cccc(S(=O)(=O)NCc2ccc(C(=O)Nc3ccc(Cl)c(Cl)c3)cc2)c1	CHO parental Ca 42
COc1ccc(NC(=O)Cn2nnc(-c3ccccc3NS(=O)(=O)c3ccc(OC)cc3)n2)cc1	CHO parental Ca 38.8
C#CCN(Cc1ccccc1)S(=O)(=O)C=C	none
CC(=O)Nc1ccccc1Nc1cc(C#N)c(C#N)cc1[N+](=O)[O-]	OX1R antag-2 58.3
CN(C)CCN(Cc1ccc(Cl)cc1)c1ccccn1	none
Nc1nc2c(ncn2[C@@H]2O[C@H](C(=O)NCC3CCCCC3)[C@@H](O)[C@H]2O)c(=O)[nH]1	none (no result: OX1R antag-1, CHO parental Ca, OX1R antag-2)
Oc1ccccc1CNCC12CC3CC(CC(C3)C1)C2	none
N#C/C(=N\Nc1ccccc1)C(N)=S	none
COc1cccc(/C=N/NC(=O)c2ccc(OCc3cccc(Br)c3)cc2)c1	TAAR1 antagonist 52
COc1ccccc1Cc1c(-c2ccc(C#N)cc2)nc2ccc(C)cn12	none (no result: OX1R antag-1, CHO parental Ca, OX1R antag-2)
Cc1nc2c(nc1C)C(=O)c1ccccc1C2=O	none (no result: OX1R antag-1, CHO parental Ca, OX1R antag-2)
CN(c1ccccc1)S(=O)(=O)c1cccc(NC(=O)c2ccc(Cl)c([N+](=O)[O-])c2)c1	OX1R antag-1 62, CHO parental Ca 64, OX1R antag-2 44
COc1ccc(/C=N/NC(=O)c2cc(-c3ccccc3)nc3ccccc23)c(OC)c1	OX1R antag-2 42.3
Brc1c(-c2ccccc2)nc2n1Cc1ccccc1-2	OX1R antag-2 64.1
CC(OC(=O)c1ccc(S(C)(=O)=O)c([N+](=O)[O-])c1)C(=O)NC1C2CC3CC(C2)CC1C3 (centres undefined)	none (no result: OX1R antag-1, CHO parental Ca, OX1R antag-2)
Cc1ccc(C)c(-n2c3nc(=O)n(C)c(=O)c-3cc3ccccc32)c1	OX1R antag-2 63.0
Cc1c(N2C(=O)/C(=C\c3ccc(N(C)C)cc3)N(C)C2=S)c(=O)n(-c2ccccc2)n1C	OX1R antag-2 64.4
O=C(COC(=O)c1cc(-c2cccs2)nn1-c1ccccc1)Nc1ccc(F)c([N+](=O)[O-])c1	TAAR1 antagonist 49
O=C(c1ccc(Cn2c(=S)[nH]c3ccccc3c2=O)cc1)N1CCN(c2ccccn2)CC1	TAAR1 antagonist 57
NC(=S)NNc1ccnc2cc(Cl)ccc12	none
O=C(COc1ccc2ccccc2c1)Nc1ccncc1	OX1R antag-1 53, CHO parental Ca 67
CC1=CC(C)(C(Cl)(Cl)Cl)C(C)=CC1=NO (centres undefined)	none (no result: OX1R antag-1, CHO parental Ca, OX1R antag-2)
COC(=O)c1cccc(NC(=O)CCCOc2cccc(C)c2)c1	none
O=c1cc(-c2ccccc2Cl)oc2c(NS(=O)(=O)c3cc(Cl)cc(Cl)c3O)ccc(O)c12	CHO parental Ca 75.1, OX1R antag-2 70.4 (no result: TAAR1 agonist, TAAR1 antagonist)
O=C(Nc1ccc(Cl)cc1)N1CCC(c2nc(-c3ccccc3Cl)no2)CC1	CHO parental Ca 37
CCn1c(Cn2nnc(-c3ccccc3)n2)nnc1SCC(=O)Nc1cccc(C(C)=O)c1	OX1R antag-2 55.6
CN1/C(=C\C=O)C(C)(C)c2ccccc21	none
O=C(Nc1cccc(-c2cn3ccccc3n2)c1)c1cccc(Cl)c1	OX1R antag-1 82.5, CHO parental Ca 72.5, OX1R antag-2 92.6
CCCCC1O[C@@H](C)[C@@H]2CN3CCc4c([nH]c5ccccc45)[C@@H]3C[C@@H]2N1C (some centres undefined)	none (no result: OX1R antag-1, CHO parental Ca, OX1R antag-2)
O=C(O)COCC(=O)N1CCN(c2cc(C(F)(F)F)nc3ccccc23)CC1	none
O=C1/C(=C\c2ccc(O)c(O)c2)SC(=S)N1Cc1ccccc1	TAAR1 agonist 38 (no result: OX1R antag-1, CHO parental Ca, OX1R antag-2)
CCCn1c(=N)c(C(=O)NCC2CCCO2)cc2c(=O)n3cccc(C)c3nc21 (centres undefined)	OX1R antag-2 56
COn1c(-c2ccccc2)nc2ccc(Cl)cc21	none
Nc1[nH]c(C(=O)c2ccc(Cl)cc2)c(-c2ccc(Br)cc2)c1C(=O)c1c[nH]c2ccc(F)cc12	none (no result: OX1R antag-1, CHO parental Ca, OX1R antag-2)
CC(=O)Nc1ccc(Nc2ncnc3c2cnn3-c2ccccc2)cc1	TAAR1 agonist 38
Cc1cc(C)cc(NC(=O)C2CCN(S(=O)(=O)c3ccc4c(c3)NC(=O)C(C)S4)CC2)c1 (centres undefined)	none
O=C(N/N=C/c1ccc(O)cc1)Nc1cccc2nsnc12	TAAR1 agonist 38.2, TAAR1 antagonist 66.9
Cc1cccc(C)c1OCC(=O)Nc1cccc(-c2nnc(-c3ccccc3)o2)c1	none
CCOC(CCNC(=O)c1cc(-c2cccs2)nc2ccccc12)OCC	TAAR1 antagonist 49
CCN(CCc1ccccc1)c1ccc2c(c1)C1CC2CCN1Cc1ccccc1 (centres undefined)	none (no result: OX1R antag-1, CHO parental Ca, OX1R antag-2)
COc1cc(/C=N/NC(=O)NC23CC4CC(CC(C4)C2)C3)ccc1OCC(N)=O	TAAR1 antagonist 58
COCC1CCCN(C(=O)c2cc(COc3ccc4ncccc4c3)on2)C1 (centres undefined)	CHO parental Ca 54.1
Cc1cccc(C)c1NC(=O)CN(c1ccccn1)S(=O)(=O)c1ccccc1	CHO parental Ca 25
COc1ccc(/C(O)=C2/C(=O)C(=O)N(CCN3CCOCC3)C2c2ccccn2)cc1 (centres undefined)	OX1R antag-2 68.3
CC1CC(O)C2C3(C)CCCC2(COC3=O)C12CCC1(CCOC1=O)O2 (centres undefined)	none (no result: OX1R antag-1, CHO parental Ca, OX1R antag-2)
COC(=O)c1ccc2nc(-c3ccc(C)cc3)c(Cc3ccccc3)n2c1	none (no result: OX1R antag-1, CHO parental Ca, OX1R antag-2)
O=c1oc2ccc(C#CC3(O)CCCCC3)cc2cc1-n1cc(C2(O)CCCCC2)nn1	TAAR1 antagonist 52.6
COc1ccc(-c2cc(C(=O)Nc3cc(S(=O)(=O)N4CCOCC4)ccc3N3CCOCC3)c3ccccc3n2)cc1	TAAR1 antagonist 54
COc1ccc(OC)c(CN2C(=O)CN(S(C)(=O)=O)CC2(C)C(=O)Nc2c(C)cccc2C)c1 (centres undefined)	none (no result: OX1R antag-1, CHO parental Ca, OX1R antag-2)
Cc1cc(=O)oc2c3c(cc(OCC(=O)NCCC(=O)O)c12)OC(C)(C)CC3	none (no result: OX1R antag-1, CHO parental Ca, OX1R antag-2)
O=C(N[C@H](Cc1ccccc1)C(=O)N1CCN(CC(=O)N2CCCC2)CC1)[C@H]1O[C@@H](n2ccc(=O)[nH]c2=O)[C@H](O)[C@@H]1O	none (no result: OX1R antag-1, CHO parental Ca, OX1R antag-2)
CC(C)Cn1c(N)c(C(=O)COC(=O)CCc2nc3ccccc3s2)c(=O)n(C)c1=O	CHO parental Ca 34
CCOC(=O)[C@]12CCC=C1N(Cc1ccccc1)C(=O)[C@H](CC(=O)NCc1cccc(C(F)(F)F)c1)C2	none (no result: OX1R antag-1, CHO parental Ca, OX1R antag-2)
CC(C)Cn1c(N)c(C(=O)COC(=O)/C=C/c2ccccc2)c(=O)n(C)c1=O	CHO parental Ca 78
O=C(c1ccc(Cl)cc1)N1CCN(S(=O)(=O)/C=C/c2ccccc2)CC1	none
COC(=O)c1nc2nc(-c3cccs3)cc(C(F)(F)F)n2n1	OX1R antag-2 77
O=C(COC(=O)c1ccccc1O)Nc1cccc(S(=O)(=O)N2CCCC2)c1	none
Cn1c(=O)c2cc(NC(=O)NCCc3ccccc3)ccc2n1Cc1ccc(F)cc1	none (no result: OX1R antag-1, CHO parental Ca, OX1R antag-2)

Assay outcomes: PubChem, The Scripps Research Institute Molecular Screening Center
